Measurements from publication PMC6905387 (ACS chemical biology, 2018).
“Also recorded” adds a separate entry of the source.

What was measured:
SmTGR [1] = molecular target: T1, SmTGR (Schistosoma mansoni, UniProt Q962Y6); experiment: SmTGR enzymatic assay; assay type: biochemical
T1 sequence (Q962Y6 1-598): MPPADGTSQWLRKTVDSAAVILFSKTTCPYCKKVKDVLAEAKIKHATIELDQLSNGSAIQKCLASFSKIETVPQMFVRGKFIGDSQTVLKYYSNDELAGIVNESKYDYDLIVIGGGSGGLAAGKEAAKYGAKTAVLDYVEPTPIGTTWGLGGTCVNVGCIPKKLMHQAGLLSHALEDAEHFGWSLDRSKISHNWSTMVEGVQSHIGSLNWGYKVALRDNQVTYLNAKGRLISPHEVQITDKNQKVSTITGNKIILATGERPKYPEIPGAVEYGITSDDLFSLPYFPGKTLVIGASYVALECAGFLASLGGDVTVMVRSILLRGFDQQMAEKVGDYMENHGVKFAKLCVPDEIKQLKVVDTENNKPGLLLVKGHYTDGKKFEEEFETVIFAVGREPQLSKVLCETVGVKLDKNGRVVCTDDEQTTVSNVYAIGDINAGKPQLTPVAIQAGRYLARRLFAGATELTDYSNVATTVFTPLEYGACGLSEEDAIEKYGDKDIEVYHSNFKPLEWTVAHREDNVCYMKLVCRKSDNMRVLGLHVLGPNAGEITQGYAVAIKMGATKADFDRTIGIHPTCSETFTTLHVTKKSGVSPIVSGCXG

Mammalian TrxR [2] = experiment: Mammalian TrxR inhibition; assay type: biochemical; conditions: in words
SmTGR [3] = molecular target: T1, SmTGR; experiment: Steady state experiments varying NADPH at saturating DTNB; assay type: biochemical
adult worms = experiment: Schistosomicidal activity against ex vivo adult worms; set-up: species or system Schistosoma mansoni
Outline: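 Adult Schistosoma mansoni were perfused from mice seven weeks after infection. They were cultured for 24 hr in RPMI with 10% fetal calf serum, 10 mM glutamine and 1X penicillin/streptomycin before test compound was added. Untreated worms served as controls. Worms were checked daily and scored dead when no movement was seen.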

schistosomula = experiment: Schistosomicidal activity against ex vivo schistosomula; set-up: species or system Schistosoma mansoni
Outline: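 Schistosomula were made by mechanical transformation of cercariae from infected Biomphalaria glabrata, then isolated on a Percoll gradient. They were cultured for 24 hr in M-199 with 10% fetal calf serum before test compound was added. Untreated larvae served as controls. Survival was followed by daily observation, and larvae without movement were scored dead.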

hGR = molecular target: T2, hGR (Homo sapiens, UniProt P00390); experiment: Activity against human glutathione reductase; assay type: biochemical; conditions: results not shown
T2 sequence (P00390 44-522): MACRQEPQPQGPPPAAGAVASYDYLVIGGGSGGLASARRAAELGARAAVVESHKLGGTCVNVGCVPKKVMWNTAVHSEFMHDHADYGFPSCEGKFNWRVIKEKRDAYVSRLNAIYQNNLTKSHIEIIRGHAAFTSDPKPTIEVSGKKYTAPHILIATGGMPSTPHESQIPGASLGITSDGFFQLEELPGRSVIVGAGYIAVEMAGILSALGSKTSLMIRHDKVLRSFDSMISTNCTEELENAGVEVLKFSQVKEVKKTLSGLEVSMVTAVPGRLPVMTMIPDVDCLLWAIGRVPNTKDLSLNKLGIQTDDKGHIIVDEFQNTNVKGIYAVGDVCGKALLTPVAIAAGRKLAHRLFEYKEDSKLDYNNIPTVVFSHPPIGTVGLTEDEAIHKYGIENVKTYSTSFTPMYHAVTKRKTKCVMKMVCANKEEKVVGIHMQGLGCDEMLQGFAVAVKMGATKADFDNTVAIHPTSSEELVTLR

Mammalian TrxR [4] = conditions: ref Bioassays AID 588453 and AID 588456, cited from earlier work
[5] = tested on: TGR activity in treated worms; experiment: Inhibition of TGR in treated ex vivo worms; set-up: species or system Schistosoma mansoni; conditions: adult worms cultured with 50 μM compound, versus DMSO-treated worms
[6] = Behaviour of compound in worm culture medium; assay type: physicochemical

Work on `O=C(O)c1ccc2ccccc2c1` [CID: 7123, 2-Naphthoic acid] yielded an IC50 (SmTGR [1]) of 1100 µM.

`O=C(O)c1ccc2ncccc2n1` [CID: 12426408, 1,5-Naphthyridine-2-carboxylic acid] gave an IC50 (SmTGR [1]) of 2600 µM.

With `O=C(O)c1ccc(CN2CCN(CCO)CC2)nc1` [CID: 80159879, 6-((4-(2-Hydroxyethyl)piperazin-1-yl)methyl)nicotinic acid] the IC50 (SmTGR [1]) was 4400 µM.

With `O=C(O)c1ccc2cccnc2n1` [Compound 1, 1,8-naphthyridine-2-carboxylate] the “Selectivity for SmTGR over hTrxR” value (Mammalian TrxR [2]) was “high selectivity”, the “Inhibition mechanism versus NADPH” value (SmTGR [3]; NADPH 0.01 to 1 mM, DTNB 3 mM) was “mixed competitive inhibition mechanism” and the “KIS, binding of inhibitor to NADPH-bound enzyme (estimated)” value (SmTGR [3]; at 3 mM DTNB) was 4.8 mM. It also gave an Adult worms killed (adult worms; 10 μM, in five days) of 0%, an Adult worms killed (adult worms; 50 μM, in five days) of 13% and a Schistosomula killed (schistosomula; 10 μM, in five days) of 0%. The Schistosomula killed (schistosomula; 50 μM, in five days) was 11%, the “Activity against hGR” value (hGR) was “no detectable activity” and the “Inhibition of mammalian hTrxR (in words)” value (Mammalian TrxR [4]) was “does not inhibit; also recorded: undetectable inhibition”. The “Mammalian TrxR IC50” value (Mammalian TrxR [4]) was “Inactive”.

For `OCCN1CCN(CCO)CC1` [Compound 2, 1,4-bis(2-hydroxyethyl)piperazine], the “SmTGR IC50” value (SmTGR [1]; 6-His-tagged SmTGRwt 20 nM, 10 min preincubation with NADPH 100 μM, DTNB 3 mM) was “inactive”.

For `NCCCCN1CCN(CCO)CC1` [Compound 3, 2-[4-(4-aminobutyl)piperazin-1-yl]ethanol], the IC50 (SmTGR [1]) was > 10000 µM.

In the case of `O=S(=O)(O)CCN1CCN(CCO)CC1` [Compound 4, 4-(2-Hydroxyethyl)-1-piperazineethanesulfonic acid], the IC50 (SmTGR [1]) is reported as 3300 µM.

In the case of `OCCN1CCN(Cc2cc(Cl)c3cccnc3c2O)CC1` [Compound 5, 5-chloro-7-((4-(2-hydroxyethyl)piperazin-1-yl)methyl)quinolin-8-ol], the IC50 (SmTGR [1]) is reported as 120 µM, the “Selectivity for SmTGR over hTrxR” value (Mammalian TrxR [2]) is reported as “high selectivity” and the Adult worms killed (adult worms; 10 μM, in five days) is reported as 27%. For the same molecule, the Adult worms killed (adult worms; 50 μM, in five days) was 88%, the Schistosomula killed (schistosomula; 10 μM, in five days) was 80% and the Schistosomula killed (schistosomula; 50 μM, in 24 hr) was “killed all schistosomula”. For the same molecule, the “GR (GSH disulfide reduction) activity in treated worms” value [5] was “significant inhibition”, the “TrxR (DTNB reduction) activity in treated worms” value [5] was “significant inhibition” and the “Inhibition of mammalian hTrxR (in words)” value (Mammalian TrxR [4]) was “undetectable inhibition”. For the same molecule, the “Mammalian TrxR IC50” value (Mammalian TrxR [4]) was “Inactive”.

For `CCOC(=O)c1c(C)oc2c1c(CN1CCN(CCO)CC1)c(O)c1ccccc12` [Compound 6, ethyl 5-hydroxy-4-{[4-(2-hydroxyethyl)piperazin-1-yl]methyl}−2-methylnaphtho[1,2-b]furan-3-carboxylate], the IC50 (SmTGR [1]) was 0.06 µM, the “Fold more potent than 5 (SmTGR IC50)” value (SmTGR [1]; IC50 of 6 compared with IC50 of 5) was 2000 fold and the “Selectivity for SmTGR over hTrxR” value (Mammalian TrxR [2]) was “high selectivity”. The Adult worms killed (adult worms; 10 μM, in five days) was 9%, the Adult worms killed (adult worms; 50 μM, in four days) was 100% and the Schistosomula killed (schistosomula; 10 μM, in five days) was 100%. The Schistosomula killed (schistosomula; 50 μM, in 24 hr) was “killed all schistosomula”, the “GR (GSH disulfide reduction) activity in treated worms” value [5] was “significant inhibition” and the “TrxR (DTNB reduction) activity in treated worms” value [5] was “significant inhibition”. For the same molecule, the “Solubility behaviour in culture medium” value [6] was “initially precipitated in the culture medium then slowly dissolved over the following hours” and the IC50 (Mammalian TrxR [4]; read-out: Mammalian TrxR IC50) was 1.12 µM.
